pIC50: −log10 of the molar value. Active and inactive are the calls of the source. The calls are words filed in the database; no cut-off is given here. Where a SMILES comes first, the peptide text is derived from it. The star is where a group is joined. Cbz = O=C(OCc1ccccc1)*
Legend:
[1] = Cytotoxicity against human Non-small cell lung carcinoma cells; assay type: functional
How it was run: (§1)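 NCI 60-cell-line human tumour screen, with subpanels for leukemia, melanoma, lung, colon, kidney, ovary, breast, prostate and CNS. Compounds were dissolved in DMSO and tested at five ten-fold dilutions, highest 10^-4 M (10^-3 M for some). Endpoints were GI50, TGI and LC50, reported as negative log molar. Some compounds were assayed once, others two or three times.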

[2] = Cytotoxicity against human colon cancer cells; assay type: functional; conditions: Cancer cell lines; how it was run: as §1
[3] = Cytotoxicity against human central nervous system cancer cells; assay type: functional; conditions: Cancer cell lines; how it was run: as §1
[4] = Cytotoxicity against human melanoma cells; assay type: functional; conditions: Melanoma cell
[5] = Cytotoxicity against human ovarian cancer cells; assay type: functional; conditions: Cancer cell lines
[6] = Cytotoxicity against human renal cancer cells; assay type: functional; conditions: Cancer cell lines; for CC50: read-out: pLC50 (the source's name) (converted); for TGI: read-out: pTGI (converted); how it was run: as §1
[7] = Cytotoxicity against human prostate cancer cells; assay type: functional; conditions: Cancer cell lines; how it was run: as §1
[8] = Cytotoxicity against human breast cancer cells; assay type: functional; conditions: Cancer cell lines; for TGI: read-out: pTGI (converted)
How it was run: (§2)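 MTT cytotoxicity assay in breast cancer cell lines; proliferation expressed as percent growth inhibition relative to vehicle-treated control cells; IC50 reported.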

[9] = Cytotoxicity against human leukemia cells; assay type: functional; conditions: Leukemia cell; for CC50: read-out: pLC50 (the source's name) (converted); for TGI: read-out: pTGI (converted); how it was run: as §1
[10] = Inhibition of plasma membrane electron transport pathway in mitochondrial gene-knockout human HL60p'0 cells by WST1 reduction assay
How it was run: (§3)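 Cells at 10^5 per well in 0.1 ml pretreated 30 min with compound in DMSO (<0.1% final), then WST-1/mPMS added (final 500 µM and 20 µM); WST-1 reduction followed in real time at 450 nm; averages ± S.E.M. of four independent experiments.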

[11] = Inhibition of plasma membrane electron transport pathway in human HL60 cells by WST1 reduction assay; assay type: cell-based; conditions: HL-60; how it was run: as §3
[12] = Inhibition of plasma membrane electron transport pathway in human B1647 cells by WST1 reduction assay; assay type: cell-based; how it was run: as §3
[13] = Inhibition of plasma membrane electron transport pathway in human HEL cells by WST1 reduction assay; assay type: cell-based; how it was run: as §3
[14] = Inhibition of plasma membrane electron transport pathway in human Mo7e cells by WST1 reduction assay; assay type: cell-based; how it was run: as §3
B1647 = experiment: Antiproliferative activity against human B1647 cells after 48 hrs by MTT assay; assay type: functional, cell-based
HEL = experiment: Antiproliferative activity against human HEL cells after 48 hrs by MTT assay; assay type: functional, cell-based
Mo7e = experiment: Antiproliferative activity against human Mo7e cells after 48 hrs by MTT assay; assay type: functional, cell-based
MCF7 [15] = experiment: Cytotoxicity against human MCF7 cells; assay type: functional, cell-based
MDA-MB-231 = experiment: Cytotoxicity against human MDA-MB-231 cells; assay type: functional, cell-based
MCF7 [16] = experiment: Inhibition of proteasome in human MCF7 cells assessed as effect on stability of BCA2 protein at 10 umol/L in presence of cyclohexamide after 8 hrs by Western blot
How it was run: (§4)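 MCF7 cells, 1×10^6 seeded per well, grown overnight; cycloheximide 100 μmol/L added alone or with MG-132 (10 μmol/L) or compound, total 8 and 16 h; lysates Western blotted with anti-BCA2, anti-C-erbB2 and β-actin antibodies; BCA2 and C-erbB2 levels expressed relative to β-actin by densitometry.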

MCF7 [17] = experiment: Inhibition of proteasome in human MCF7 cells assessed as effect on stability of BCA2 protein at 1 umol/L in presence of cyclohexamide after 8 hrs by Western blot; how it was run: as §4
MCF7 [18] = experiment: Inhibition of proteasome in human MCF7 cells assessed as increase in stability of BCA2 protein at 10 umol/L in presence of cyclohexamide after 16 hrs by Western blot; how it was run: as §4
Hs-578T = experiment: Cytotoxicity against human Hs578T cells; assay type: functional, cell-based; how it was run: as §2
MCF7 [19] = experiment: Inhibition of proteasome in human MCF7 cells assessed as increase in stability of BCA2 protein at 1 umol/L in presence of cyclohexamide after 16 hrs by Western blot; how it was run: as §4
MCF7 [20] = experiment: Effect on beta-actin stability in human MCF7 cells at 10 umol/L in presence of cyclohexamide by Western blot; assay type: functional, cell-based; how it was run: as §4
MCF7 [21] = experiment: Effect on C-erbB2 protein stability in human MCF7 cells at 10 umol/L in presence of cyclohexamide by Western blot; assay type: functional, cell-based; how it was run: as §4
HL-60 = experiment: Cytotoxicity against human HL60 cells after 48 hrs by MTT assay; assay type: functional, cell-based; conditions: HL-60, 48 h
[22] = Cytotoxicity against human mitochondrial gene-knockout human HL60p'0 cells after 48 hrs by MTT assay; assay type: functional, cell-based
Mus musculus = experiment: Toxicity in ip dosed mouse assessed as maximum tolerated dose after 14 days; assay type: organism-based; conditions: in vivo, 336 h
How it was run: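 Mice received a single i.p. injection of 400 mg/kg. If the animal survived 14 days, MTD was 400 mg/kg. If it died, the dose was lowered to 200 mg/kg and then halved repeatedly until a tolerated dose was found, which was taken as the MTD.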

[23] = read-out: pLC50 (the source's name) (converted)

In the case of O=C1Nc2ccc(O)cc2/C1=C\c1cccc(/C=C2/C(=O)Nc3ccc(O)cc32)n1, the GI50 [1] was 33.9 µM, the GI50 [2] was 38.9 µM and the GI50 [3] was 40.7 µM. It also gave a GI50 [4] of 83.2 µM, a GI50 [5] of 83.2 µM and a GI50 [6] of 34.7 µM. For the same compound, the CC50 [6] was 95.5 µM, the TGI [6] was 69.2 µM and the GI50 [7] was 20 µM. It also gave a GI50 [8] of 40.7 µM, a TGI [8] of 85.1 µM and a GI50 [9] of 17.4 µM. The CC50 [9] was 93.3 µM, the TGI [9] was 55 µM and the pIC50 [10] was under 3.93. The pIC50 [11] was under 3.93, the pIC50 [12] was 4.40 and the pIC50 [13] was 4.40. For the same compound, the pIC50 [14] was 4.40, the Activity (B1647) was “Active” and the Activity (HEL) was “Active”. The Activity (Mo7e) was “Active”.
For CC(C)C[C@@H](C=O)NC(=O)[C@H](CC(C)C)NC(=O)[C@H](CC(C)C)NC(=O)OCc1ccccc1 [MG-132] (Cbz-Leu-Leu-Leu-aldehyde), the pIC50 (MCF7 [15]) was 6.52, the pIC50 (MDA-MB-231) was 6.60 and the Activity (MCF7 [16]) was “Active”. The Activity (MCF7 [17]) was “inactive” and the fold change (FC) (MCF7 [18]) was over 10.
O=C1Nc2cccc(Cl)c2/C1=C\c1cccc(/C=C2/C(=O)Nc3cccc(Cl)c32)n1 showed a GI50 [1] of 0.676 µM, a CC50 [1, 23] of 34.7 µM and a TGI ([1]; read-out: pTGI (converted)) of 2.69 µM. The GI50 [2] was 0.417 µM, the CC50 [2, 23] was 19.1 µM and the GI50 [3] was 0.603 µM. The CC50 [3, 23] was 23.4 µM, the TGI ([3]; read-out: pTGI (converted)) was 2.82 µM and the GI50 [4] was 0.589 µM. It also gave a CC50 [4, 23] of 15.8 µM, a GI50 [5] of 0.501 µM and a CC50 [5, 23] of 30.9 µM. For the same compound, the TGI ([5]; read-out: pTGI (converted)) was 2.82 µM, the GI50 [6] was 0.427 µM and the CC50 [6] was 7.59 µM. For the same compound, the TGI [6] was 1.51 µM, the GI50 [7] was 0.437 µM and the CC50 [7, 23] was 15.8 µM. The TGI ([7]; read-out: pTGI (converted)) was 2.09 µM, the GI50 [8] was 0.389 µM and the CC50 [8, 23] was 39.8 µM. For the same compound, the TGI [8] was 3.31 µM, the GI50 [9] was 0.0912 µM and the CC50 [9] was 44.7 µM. The TGI [9] was 1.91 µM, the pIC50 (MCF7 [15]) was 6.64 and the pIC50 (MDA-MB-231) was 6.52. The pIC50 (Hs-578T) was 6.40, the fold change (FC) (MCF7 [19]) was 2 and the Activity (MCF7 [20]) was “inactive”. The Activity (MCF7 [21]) was “inactive”, the pIC50 [10] was under 3.93 and the pIC50 [11] was under 3.93. For the same compound, the pIC50 (HL-60) was 5.52, the pIC50 [22] was 5.52 and the pIC50 [12] was 4.52. For the same compound, the pIC50 [13] was 4.62, the pIC50 [14] was 4.82 and the Activity (B1647) was “Active”. The Activity (HEL) was “Active”, the Activity (Mo7e) was “Active” and the MTD (Mus musculus) was 400 mg/kg.

Source: ChEMBL document CHEMBL1155808, “Antitumor activity of bis-indole derivatives” (J Med Chem, 2008)
